From ChEMBL document CHEMBL3872218, “Synthesis and T-type calcium channel-blocking effects of aryl(1,5-disubstituted-pyrazol-3-yl)methyl sulfonamides for neuropathic pain treatment” (Eur J Med Chem, 2016)

Experiments:
[1] = AUClast in Sprague-Dawley rat at 10 mg/kg, iv; type: ADME, organism-based; design: dose 10 mg/kg, time 0 - last, route intravenous; conditions: in vivo
[2] = Tmax in Sprague-Dawley rat at 10 mg/kg, po; type: ADME, organism-based; conditions: in vivo
[3] = Mean residence time in Sprague-Dawley rat at 10 mg/kg, iv; type: ADME, organism-based; conditions: in vivo
Rattus norvegicus [4] = test: Antineuropathic pain activity in rat spinal nerve ligation model assessed as effect on cold allodynia by measuring frequency of paw withdrawal at 100 mg/kg, po measured at 5 hrs relative to control; type: functional
In short: (§1)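 Spinal nerve ligation rats tested 2 weeks after nerve surgery, 100 mg/kg oral, n = 4 per group. Behaviour re-tested at 1, 3 and 5 h after dosing. Mechanical allodynia: von Frey filament applied five times, every 3–4 s, to the hind paw on a wire mesh floor. Cold allodynia: acetone applied to the plantar hind paw on a metal mesh floor.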

Rattus norvegicus [5] = test: Antineuropathic pain activity in rat spinal nerve ligation model assessed as effect on cold allodynia by measuring frequency of paw withdrawal at 100 mg/kg, po measured at 5 hrs relative to gabapentin; type: functional; in short: as §1
Homo sapiens = organism: Homo sapiens; test: Inhibition of N-type Ca2+ channel (unknown origin) at 10 uM by whole-cell patch clamp method relative to control
[6] = Inhibition of N-type Ca2+ channel (unknown origin) by whole-cell patch clamp method; conditions: Homo sapiens
[7] = Terminal half life in Sprague-Dawley rat at 10 mg/kg, iv; type: ADME, organism-based; conditions: in vivo, read-out: beta t1/2
[8] = target: Voltage-dependent T-type calcium channel subunit alpha-1G (Homo sapiens, UniProt O43497); test: Inhibition of Cav3.1 alpha1G (unknown origin) expressed in HEK293 cells assessed as decrease in KCl-induced depolarization mediated intracellular Ca2+ level at 10 uM by fluo3/AM based high throughput screening assay relative to control; type: cell-based
In short: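 HEK293 cells stably expressing Cav3.1 or Cav3.2 plated at 4 × 10⁴ cells/well and used the next day. Loaded 60 min at room temperature with […] fluo3/AM plus 0.001% Pluronic F-127 in HEPES-buffered saline (1.8 mM CaCl₂, pH 7.4). Ca²⁺ fluorescence read on FDSS6000 as % inhibition, compound at […].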

Rattus norvegicus [9] = test: Antineuropathic pain activity in rat spinal nerve ligation model assessed as effect on cold allodynia by measuring frequency of paw withdrawal at 100 mg/kg, po measured at 1 hr relative to gabapentin; type: functional; in short: as §1
CYP1A2 = target: T1, CYP1A2 (Homo sapiens, UniProt P05177); test: Inhibition of human CYP1A2 assessed as remaining activity at 10 uM using vivid CYP450 substrate measured after 15 mins by fluorescence assay relative to alpha-naphthoflavon; type: ADME; conditions: probe vivid CYP450 substrate, read-out: Activity
T1 sequence (P05177 whole entry): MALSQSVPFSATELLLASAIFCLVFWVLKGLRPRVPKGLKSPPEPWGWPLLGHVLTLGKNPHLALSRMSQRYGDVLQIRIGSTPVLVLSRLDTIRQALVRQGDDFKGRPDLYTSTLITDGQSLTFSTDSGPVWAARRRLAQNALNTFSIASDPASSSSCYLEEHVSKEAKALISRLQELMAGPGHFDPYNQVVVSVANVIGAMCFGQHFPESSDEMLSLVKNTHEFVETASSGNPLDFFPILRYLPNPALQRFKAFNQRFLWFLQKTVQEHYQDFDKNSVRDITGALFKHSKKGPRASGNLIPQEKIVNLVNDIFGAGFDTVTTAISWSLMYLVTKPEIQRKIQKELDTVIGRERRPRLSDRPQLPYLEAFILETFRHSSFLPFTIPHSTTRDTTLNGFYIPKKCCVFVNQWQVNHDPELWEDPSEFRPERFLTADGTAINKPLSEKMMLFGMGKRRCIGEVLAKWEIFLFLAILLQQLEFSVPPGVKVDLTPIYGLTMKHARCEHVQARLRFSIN
In short: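 Vivid fluorescence CYP assay: test compound at […] in water, mixed with BACULOSOMES master pre-mix and regeneration system, preincubated 15 min at 37 °C. Reaction started with Vivid substrate and NADPH. Remaining activity read by fluorescence as % of control, triplicate, mean ± SD. Isoform-specific reference inhibitors: α-naphthoflavone (1A2), sulfaphenazole (2C9), quinidine (2D6), ketoconazole (3A4).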

Rattus norvegicus [10] = test: Antineuropathic pain activity in rat spinal nerve ligation model assessed as effect on mechanical allodynia by measuring frequency of paw withdrawal at 100 mg/kg, po measured at 5 hrs relative to control; type: functional; in short: as §1

Chain of Voltage-dependent T-type calcium channel subunit alpha-1G (O43497 whole entry): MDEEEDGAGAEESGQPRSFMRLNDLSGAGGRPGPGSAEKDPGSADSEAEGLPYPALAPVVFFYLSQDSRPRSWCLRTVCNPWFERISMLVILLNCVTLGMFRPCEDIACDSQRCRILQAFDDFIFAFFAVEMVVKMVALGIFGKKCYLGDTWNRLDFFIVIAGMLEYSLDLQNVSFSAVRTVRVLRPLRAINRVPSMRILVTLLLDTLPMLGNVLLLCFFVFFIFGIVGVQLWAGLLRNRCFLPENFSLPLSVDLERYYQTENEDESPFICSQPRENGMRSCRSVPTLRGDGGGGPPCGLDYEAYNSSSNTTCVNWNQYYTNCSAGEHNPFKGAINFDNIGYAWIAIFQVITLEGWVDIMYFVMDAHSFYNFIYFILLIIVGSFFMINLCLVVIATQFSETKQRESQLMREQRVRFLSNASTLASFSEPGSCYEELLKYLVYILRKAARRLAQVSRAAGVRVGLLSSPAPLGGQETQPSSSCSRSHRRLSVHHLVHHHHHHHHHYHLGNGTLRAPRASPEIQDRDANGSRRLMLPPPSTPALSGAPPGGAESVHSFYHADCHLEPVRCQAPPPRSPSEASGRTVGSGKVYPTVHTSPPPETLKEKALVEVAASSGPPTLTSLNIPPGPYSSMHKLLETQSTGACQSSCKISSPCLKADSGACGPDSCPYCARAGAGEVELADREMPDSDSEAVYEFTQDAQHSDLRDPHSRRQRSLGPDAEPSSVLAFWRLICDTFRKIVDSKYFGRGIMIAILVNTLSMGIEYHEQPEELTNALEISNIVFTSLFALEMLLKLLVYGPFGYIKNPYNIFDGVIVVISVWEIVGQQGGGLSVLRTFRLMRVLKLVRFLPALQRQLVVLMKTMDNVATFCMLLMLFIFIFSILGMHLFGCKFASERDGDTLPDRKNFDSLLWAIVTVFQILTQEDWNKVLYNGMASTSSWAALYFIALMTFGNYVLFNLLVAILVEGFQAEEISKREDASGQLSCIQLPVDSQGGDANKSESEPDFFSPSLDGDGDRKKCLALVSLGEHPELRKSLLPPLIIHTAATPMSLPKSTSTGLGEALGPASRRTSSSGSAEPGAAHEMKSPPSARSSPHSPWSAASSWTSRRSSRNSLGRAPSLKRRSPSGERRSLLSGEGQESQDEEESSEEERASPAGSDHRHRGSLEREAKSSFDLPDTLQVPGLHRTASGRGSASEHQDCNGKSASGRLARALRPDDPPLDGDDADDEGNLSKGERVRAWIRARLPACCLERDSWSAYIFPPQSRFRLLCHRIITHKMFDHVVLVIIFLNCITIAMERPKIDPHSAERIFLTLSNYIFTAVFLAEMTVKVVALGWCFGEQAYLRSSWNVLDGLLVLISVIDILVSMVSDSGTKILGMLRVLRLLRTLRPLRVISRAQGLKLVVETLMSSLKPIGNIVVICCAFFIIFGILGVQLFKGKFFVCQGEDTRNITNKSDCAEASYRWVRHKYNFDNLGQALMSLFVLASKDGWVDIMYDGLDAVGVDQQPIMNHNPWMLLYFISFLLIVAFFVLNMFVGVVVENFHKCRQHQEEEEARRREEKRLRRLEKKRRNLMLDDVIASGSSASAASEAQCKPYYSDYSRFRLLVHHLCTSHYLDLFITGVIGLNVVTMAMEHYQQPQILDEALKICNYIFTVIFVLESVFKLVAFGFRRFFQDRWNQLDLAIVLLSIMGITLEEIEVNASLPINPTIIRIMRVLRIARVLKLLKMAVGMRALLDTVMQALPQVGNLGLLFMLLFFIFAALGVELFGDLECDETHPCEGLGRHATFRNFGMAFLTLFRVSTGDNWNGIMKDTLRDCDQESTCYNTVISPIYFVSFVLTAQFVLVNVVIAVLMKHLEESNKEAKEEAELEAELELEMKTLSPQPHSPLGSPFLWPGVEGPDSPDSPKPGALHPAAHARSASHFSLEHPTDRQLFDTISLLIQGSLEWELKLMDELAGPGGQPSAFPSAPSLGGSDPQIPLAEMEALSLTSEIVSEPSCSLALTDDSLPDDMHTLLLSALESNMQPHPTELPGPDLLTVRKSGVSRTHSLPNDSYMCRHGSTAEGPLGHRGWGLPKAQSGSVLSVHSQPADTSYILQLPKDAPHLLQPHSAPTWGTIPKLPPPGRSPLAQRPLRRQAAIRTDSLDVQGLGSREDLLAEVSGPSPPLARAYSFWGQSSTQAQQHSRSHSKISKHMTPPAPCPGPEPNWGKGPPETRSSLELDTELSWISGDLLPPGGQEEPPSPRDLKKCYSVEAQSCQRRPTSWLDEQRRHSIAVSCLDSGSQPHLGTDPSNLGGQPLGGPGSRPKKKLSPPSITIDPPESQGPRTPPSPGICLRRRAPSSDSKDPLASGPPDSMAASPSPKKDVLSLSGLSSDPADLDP

Structure (SMILES): CC(C)Cc1cc(CNS(=O)(=O)c2cccc(F)c2)nn1-c1ccccc1
- AUC(0-t) [1]: 2010 ng·h/mL
- Tmax [2]: 1.1 h
- MRT [3]: 58 min
- MPE (Rattus norvegicus [4]): 80.82%
- MPE (Rattus norvegicus [5]): 185.11%
- inhibition (Homo sapiens): 55.6%
- IC50 [6]: 14.5 µM
- half-life [7]: 55.7 min
- inhibition [8]: 64.1%
- MPE (Rattus norvegicus [9]): 202.07%
- activity at 0.25 h, 10 µM (CYP1A2): 45.6%
- MPE (Rattus norvegicus [10]): 19.48%
